According to ChEMBL document CHEMBL4477183, “Antimicrobial Peptide from the Wild Bee Hylaeus signatus Venom and Its Analogues: Structure-Activity Study and Synergistic Effect with Antibiotics” (J Nat Prod, 2016):
Values after ≈ are worked out from the molar mass of the structure shown. Non-standard residues stand in square brackets, D forms with d. Residues, ends and D or L forms follow the SMILES beside them. ξ: configuration not given here. ξNle = CCCCC(N)C(=O)O

How the values were obtained:
[1] = tested on: Micrococcus luteus; assay: Antimicrobial activity against Micrococcus luteus assessed as reduction in bacterial growth after 20 hrs by […]; type: functional
Procedure, shortened: (§1)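 Broth microdilution in LB (YPG for C. albicans) with 2-fold serial dilutions, final 0.1–100 μM. Mid-log cells grown 3–5 h at 37 °C were added at about 5 × 10^5 cfu/mL, then incubated 20 h at 37 °C with shaking. A540 was read every 15 min to build growth curves. Medium with cells served as growth control; at least three runs in duplicate.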

[2] = tested on: Staphylococcus epidermidis; assay: Antimicrobial activity against Staphylococcus epidermidis assessed as reduction in bacterial growth after 20 hrs by broth microdilution assay
[3] = tested on: Escherichia coli; assay: Antimicrobial activity against Escherichia coli assessed as reduction in bacterial growth after 20 hrs by […]; type: functional; procedure, shortened: as §1
[4] = tested on: Pseudomonas aeruginosa; assay: Antimicrobial activity against Pseudomonas aeruginosa clinical isolates assessed as reduction in bacterial growth after 20 hrs by […]; type: functional; procedure, shortened: as §1
[5] = tested on: Staphylococcus aureus; assay: Antimicrobial activity against Staphylococcus aureus clinical isolates from university hospital in Motol assessed as reduction in bacterial growth after 20 hrs by drop diffusion test; type: functional
[6] = tested on: Staphylococcus aureus; assay: Antimicrobial activity against Staphylococcus aureus clinical isolates assessed as FIC index in presence of amoxicillin after 20 hrs by drop diffusion test; type: functional
[7] = Hemolytic activity in human type RBC after 1 hr; type: ADME, cell-based, Erythrocyte; conditions: red blood cells (erythrocytes), read-out: LC50
Procedure, shortened: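 Peptides at 2.5–400 μM were incubated with a 4% suspension of human erythrocytes in physiological solution for 1 h at 37 °C, then centrifuged at 250g for 5 min; supernatant A540 was read. Saline-treated cells gave 0% lysis and 0.2% Triton X-100 gave 100%. LC50 is the concentration lysing 50% of cells; duplicates in at least two independent experiments.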

[8] = tested on: Staphylococcus aureus; assay: Antimicrobial activity against Staphylococcus aureus 6271 assessed as reduction in bacterial growth after 20 hrs by broth microdilution assay; conditions: Staphylococcus aureus, 6271, 20 h
[9] = tested on: Staphylococcus aureus; assay: Antimicrobial activity against Staphylococcus aureus clinical isolates from Liberec regional hospital assessed as reduction in bacterial growth after 20 hrs by […]; type: functional; procedure, shortened: as §1
[10] = tested on: Bacillus subtilis; assay: Antimicrobial activity against Bacillus subtilis assessed as reduction in bacterial growth after 20 hrs by […]; type: functional; procedure, shortened: as §1
[11] = tested on: Pseudomonas aeruginosa; assay: Antimicrobial activity against Pseudomonas aeruginosa clinical isolates assessed as FIC index in presence of rifampicin after 20 hrs by drop diffusion test; type: functional
[12] = tested on: Pseudomonas aeruginosa; assay: Antimicrobial activity against Pseudomonas aeruginosa 5482 assessed as reduction in bacterial growth after 20 hrs […]; type: functional; conditions: Pseudomonas aeruginosa, 5482, 20 h; procedure, shortened: as §1
[13] = tested on: Candida albicans; assay: Antifungal activity against Candida albicans assessed as reduction in fungal growth after 20 hrs by […]; type: functional; procedure, shortened: as §1
[14] = tested on: Pseudomonas aeruginosa; assay: Antimicrobial activity against Pseudomonas aeruginosa clinical isolates assessed as FIC index in presence of tetracycline after 20 hrs by drop diffusion test; type: functional
[15] = tested on: Staphylococcus aureus; assay: Antimicrobial activity against Staphylococcus aureus clinical isolates from Liberec regional hospital assessed as reduction in bacterial growth after 20 hrs by broth microdilution assay

Molecule	MIC [1] [µM]	MIC [2] [µM]	MIC [3] [µM]	MIC [4] [µM]	MIC [5] [µM]	fractional inhibitory concentration index (FICI) [6]	HC50 at 1 h [7] [µM]	MIC [8] [µM]	MIC [9] [µM]	MIC [10] [µM]	fractional inhibitory concentration index (FICI) [11]	MIC [12] [µM]	MIC [13] [µM]	fractional inhibitory concentration index (FICI) [14]	MIC [15] [µM]
CCCCC(NC(=O)[C@H](CC(C)C)NC(=O)[C@H](CO)NC(=O)[C@H](CO)NC(=O)C(CCCC)NC(=O)[C@@H](NC(=O)CN)[C@@H](C)CC)C(=O)N[C@@H](CCCCN)C(=O)N[C@@H](CCCCN)C(=O)N[C@@H](CC(C)C)C(=O)N[C@@H](CCCCN)C(=O)N[C@@H](CCCCN)C(=O)N[C@H](C(=O)N[C@H](C(=O)N[C@@H](C)C(N)=O)[C@@H](C)CC)[C@@H](C)CC (some centres undefined) (H-GI[ξNle]SSL[ξNle]KKLKKIIA-NH2)	≤ 3	2.5 (≈ 4.06 µg/mL)	10 (≈ 16.2 µg/mL)	7.9 (≈ 12.8 µg/mL)	6.7 (≈ 10.9 µg/mL)	0.55	373	13 (≈ 21.1 µg/mL)	4 (≈ 6.5 µg/mL)	≤ 7	0.93	4 (≈ 6.5 µg/mL)	10 (≈ 16.2 µg/mL)	0.58	
H-GILSSWLKKLKKIIAK-NH2	≤ 3	2	11	5.9	16	0.37	> 400	16	6.6	≤ 7	0.4	4	17	0.65	
H-GILSSLWKKLKKIIAK-NH2	≤ 3	2	3.4	8.8	5	0.56	197	5.3	2	≤ 7	0.44	5.3	11	0.65	
H-GILSSLLKKLKKWIAK-NH2	≤ 3	1.6	4	21	4	0.56	115	8		≤ 7	0.27	8	16	0.63	2.6
H-GIMSSLMKKLAAIIAK-NH2	≤ 3	5	3.6	17	10	0.56	93	7.2		≤ 7	0.51	8	8.4	0.76	10
H-GKLSSLWKKLKKIIAK-NH2	≤ 3	2.5	20	19	27	0.25	> 400	26		≤ 7	0.29	6.8	34	0.54	11
CC[C@@H](C)[C@@H](NC(=O)CN)C(=O)N[C@H](CC(C)C)C(=O)N[C@H](CO)C(=O)N[C@H](CO)C(=O)N[C@H](CC(C)C)C(=O)N[C@H](Cc1c[nH]c2ccccc12)C(=O)N[C@H](CCCCN)C(=O)N[C@H](CCCCN)C(=O)N[C@H](CC(C)C)C(=O)N[C@H](CCCCN)C(=O)N[C@H](CCCCN)C(=O)N[C@@H](C(=O)N[C@@H](C(=O)N[C@H](C)C(=O)N[C@H](CCCCN)C(N)=O)[C@H](C)CC)[C@H](C)CC (H-G[dI][dL][dS][dS][dL][dW][dK][dK][dL][dK][dK][dI][dI][dA][dK]-NH2)	≤ 3	1.7 (≈ 3.1 µg/mL)	5 (≈ 9.13 µg/mL)	8.8 (≈ 16.1 µg/mL)	3.2 (≈ 5.84 µg/mL)	0.73	191	6.3 (≈ 11.5 µg/mL)		≤ 7	0.29	6.7 (≈ 12.2 µg/mL)	8 (≈ 14.6 µg/mL)	0.58	2.9 (≈ 5.29 µg/mL)
H-GILKSLLKKLKKIIAK-NH2	≤ 3	2.2	10	8.9	10	0.54	> 400	17	4.3	≤ 7	0.33	5	24	0.52	
H-GIMSSLMKKLAKIIAK-NH2	≤ 3	5	3.7	9.3	10	0.5	88	9		≤ 7	0.43	4.5	11	0.79	5.2
H-GIMSSLMKKLAKIIKK-NH2	≤ 3	2.9	15	10	17	0.38	> 400	33		≤ 7	0.42	5.2	7.6	0.54	8.6
CC[C@@H](C)[C@@H](NC(=O)CN)C(=O)N[C@H](CC(C)C)C(=O)N[C@H](CO)C(=O)N[C@H](CO)C(=O)N[C@H](CC(C)C)C(=O)N[C@H](CC(C)C)C(=O)N[C@H](CCCCN)C(=O)N[C@H](CCCCN)C(=O)N[C@H](CC(C)C)C(=O)N[C@H](CCCCN)C(=O)N[C@H](CCCCN)C(=O)N[C@@H](C(=O)N[C@@H](C(=O)N[C@H](C)C(=O)N[C@H](CCCCN)C(N)=O)[C@H](C)CC)[C@H](C)CC (H-G[dI][dL][dS][dS][dL][dL][dK][dK][dL][dK][dK][dI][dI][dA][dK]-NH2)	≤ 3	3.2 (≈ 5.61 µg/mL)	4.5 (≈ 7.89 µg/mL)	9.7 (≈ 17 µg/mL)	6.3 (≈ 11 µg/mL)	0.63	333	5.7 (≈ 9.99 µg/mL)		≤ 7	0.3	4.5 (≈ 7.89 µg/mL)	9 (≈ 15.8 µg/mL)	0.75	2.6 (≈ 4.56 µg/mL)
